Results published in ChEMBL document CHEMBL3351402, “An efficient synthesis and biological screening of benzofuran and benzo[d]isothiazole derivatives for Mycobacterium tuberculosis DNA GyrB inhibition” (Bioorg Med Chem, 2014).
Converted amounts (≈) assume the structure as drawn.

What was measured:
[1] = target: DNA gyrase subunit A/DNA gyrase subunit B (Mycobacterium tuberculosis (strain ATCC 25618 / H37Rv), UniProt P9WG45+P9WG47); assay: Inhibition of Mycobacterium tuberculosis DNA gyrase using relaxed pBR322 as substrate after 30 mins by supercoiling assay
[2] = system: Mycobacterium tuberculosis; assay: Antimicrobial activity against Mycobacterium tuberculosis H37Rv after 7 days by MABA assay; type: functional; settings: 168 h
In short: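 M. tuberculosis H37Rv inoculum from fresh LJ medium, resuspended in 7H9 broth (0.1% casitone, 0.5% glycerol, OADC), adjusted to McFarland No. 1 and diluted 1:20. Serial two-fold drug dilutions in 7H9-S. Drug-free and sterile controls. Incubated 7 days at 37 °C, then Alamar blue added and plates re-incubated overnight. MIC = lowest concentration preventing the blue-to-pink change.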

[3] = target: DNA gyrase subunit B (Mycobacterium smegmatis) (UniProt P0C559); assay: Inhibition of purified Mycobacterium smegmatis GyrB ATPase activity at 50 to 100 uM after 100 mins by ATPase assay; settings: Mycolicibacterium smegmatis
In short: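 M. smegmatis GyrB expressed in BL21(DE3)pLysS, IPTG-induced (0.1 mM final), then Ni-NTA purified. Started with MgCl2, 100 min at room temperature. Released phosphate read at 635 nm.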

[4] = Cytotoxicity against mouse RAW264.7 cells assessed as reduction in cell viability at 100 uM after 72 hrs by MTT assay; type: cell-based; settings: read-out: INH
In short: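 RAW 264.7 mouse macrophages exposed to compound at 100 µM for 72 h. Viability measured by MTT conversion to formazan, with absorbance at 560 nm after 10 min incubation. Reported as percent inhibition.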

[5] = target: DNA gyrase subunit B (Mycobacterium smegmatis, UniProt P0C559); assay: Inhibition of purified Mycobacterium smegmatis GyrB at 50 to 100 uM after 100 mins by ATPase assay; parameters: species or system Mycolicibacterium smegmatis
[6] = target: DNA gyrase subunit A/DNA gyrase subunit B (Mycobacterium tuberculosis (strain ATCC 25618 / H37Rv)) (UniProt P9WG45+P9WG47); assay: Binding affinity to Mycobacterium tuberculosis DNA gyrase by differential scanning fluorimetry
In short: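 Thermal shift assay with native GyrB protein. Reaction of 15 µL: assay buffer (50 mM Tris pH 7.4, 1 mM EDTA, 5 mM DTT), GyrB protein (1.5 mg/mL) and Sypro orange dye (1:100). Heated stepwise from 25 °C to 100 °C at 0.6 °C/min. Tm read from dye fluorescence. Shift in Tm of the ligand complex compared with the native protein Tm.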

Sequence of DNA gyrase subunit B (Mycobacterium smegmatis) (P0C559 2-675 limits assumed): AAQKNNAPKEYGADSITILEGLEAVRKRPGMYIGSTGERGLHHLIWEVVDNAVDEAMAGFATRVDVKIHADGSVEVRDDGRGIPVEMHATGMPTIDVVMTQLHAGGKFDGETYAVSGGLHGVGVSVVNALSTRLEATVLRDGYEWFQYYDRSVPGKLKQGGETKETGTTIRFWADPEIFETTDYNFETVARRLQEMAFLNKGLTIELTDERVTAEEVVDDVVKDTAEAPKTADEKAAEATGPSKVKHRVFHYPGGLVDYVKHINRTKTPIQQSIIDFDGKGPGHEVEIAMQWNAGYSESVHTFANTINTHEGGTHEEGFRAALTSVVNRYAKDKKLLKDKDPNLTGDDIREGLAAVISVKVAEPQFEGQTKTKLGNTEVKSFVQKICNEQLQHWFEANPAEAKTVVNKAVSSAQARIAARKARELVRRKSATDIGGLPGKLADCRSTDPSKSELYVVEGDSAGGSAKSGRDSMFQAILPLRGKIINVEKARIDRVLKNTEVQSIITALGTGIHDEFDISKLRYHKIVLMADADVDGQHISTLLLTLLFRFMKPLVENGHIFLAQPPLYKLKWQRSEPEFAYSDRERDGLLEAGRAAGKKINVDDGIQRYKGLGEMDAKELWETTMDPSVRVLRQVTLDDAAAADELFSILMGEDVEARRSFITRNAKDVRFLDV
Sequence of DNA gyrase subunit B (P0C559 whole entry): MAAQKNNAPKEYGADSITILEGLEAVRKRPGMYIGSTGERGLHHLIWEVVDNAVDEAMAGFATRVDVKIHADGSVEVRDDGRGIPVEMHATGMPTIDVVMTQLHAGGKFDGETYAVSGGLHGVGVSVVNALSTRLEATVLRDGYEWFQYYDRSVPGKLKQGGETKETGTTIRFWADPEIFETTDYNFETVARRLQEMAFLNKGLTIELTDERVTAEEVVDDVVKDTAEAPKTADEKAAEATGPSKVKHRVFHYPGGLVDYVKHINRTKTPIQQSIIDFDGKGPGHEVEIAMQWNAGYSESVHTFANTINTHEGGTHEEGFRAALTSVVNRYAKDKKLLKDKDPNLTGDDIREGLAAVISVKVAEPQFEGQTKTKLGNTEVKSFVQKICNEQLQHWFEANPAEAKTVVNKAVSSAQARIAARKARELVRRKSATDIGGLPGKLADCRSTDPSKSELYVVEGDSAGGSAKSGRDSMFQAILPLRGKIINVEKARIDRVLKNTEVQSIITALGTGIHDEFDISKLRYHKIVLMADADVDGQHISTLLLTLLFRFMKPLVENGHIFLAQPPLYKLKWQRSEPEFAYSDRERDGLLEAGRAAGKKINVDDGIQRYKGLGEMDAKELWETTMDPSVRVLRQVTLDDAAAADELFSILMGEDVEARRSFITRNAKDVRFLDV
Sequence of DNA gyrase subunit A/DNA gyrase subunit B (P9WG45 whole entry): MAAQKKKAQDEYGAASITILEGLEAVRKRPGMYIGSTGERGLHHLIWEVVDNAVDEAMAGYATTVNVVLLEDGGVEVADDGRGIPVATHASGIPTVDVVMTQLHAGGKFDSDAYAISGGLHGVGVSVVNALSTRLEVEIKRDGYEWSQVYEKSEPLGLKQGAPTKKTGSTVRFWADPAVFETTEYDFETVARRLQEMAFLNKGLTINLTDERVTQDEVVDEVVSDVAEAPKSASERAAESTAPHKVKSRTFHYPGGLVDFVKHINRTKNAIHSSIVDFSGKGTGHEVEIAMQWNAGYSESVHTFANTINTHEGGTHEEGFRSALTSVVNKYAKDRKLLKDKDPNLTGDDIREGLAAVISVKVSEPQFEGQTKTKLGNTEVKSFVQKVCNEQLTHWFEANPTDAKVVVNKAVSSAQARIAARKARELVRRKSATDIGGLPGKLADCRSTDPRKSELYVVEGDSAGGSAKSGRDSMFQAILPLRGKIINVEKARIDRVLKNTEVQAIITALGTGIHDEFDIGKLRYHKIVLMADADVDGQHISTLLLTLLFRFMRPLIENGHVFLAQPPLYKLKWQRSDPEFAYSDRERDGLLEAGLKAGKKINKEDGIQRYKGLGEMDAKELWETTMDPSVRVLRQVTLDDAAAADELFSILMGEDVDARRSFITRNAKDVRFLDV
Sequence of DNA gyrase subunit A/DNA gyrase subunit B (P9WG47 whole entry): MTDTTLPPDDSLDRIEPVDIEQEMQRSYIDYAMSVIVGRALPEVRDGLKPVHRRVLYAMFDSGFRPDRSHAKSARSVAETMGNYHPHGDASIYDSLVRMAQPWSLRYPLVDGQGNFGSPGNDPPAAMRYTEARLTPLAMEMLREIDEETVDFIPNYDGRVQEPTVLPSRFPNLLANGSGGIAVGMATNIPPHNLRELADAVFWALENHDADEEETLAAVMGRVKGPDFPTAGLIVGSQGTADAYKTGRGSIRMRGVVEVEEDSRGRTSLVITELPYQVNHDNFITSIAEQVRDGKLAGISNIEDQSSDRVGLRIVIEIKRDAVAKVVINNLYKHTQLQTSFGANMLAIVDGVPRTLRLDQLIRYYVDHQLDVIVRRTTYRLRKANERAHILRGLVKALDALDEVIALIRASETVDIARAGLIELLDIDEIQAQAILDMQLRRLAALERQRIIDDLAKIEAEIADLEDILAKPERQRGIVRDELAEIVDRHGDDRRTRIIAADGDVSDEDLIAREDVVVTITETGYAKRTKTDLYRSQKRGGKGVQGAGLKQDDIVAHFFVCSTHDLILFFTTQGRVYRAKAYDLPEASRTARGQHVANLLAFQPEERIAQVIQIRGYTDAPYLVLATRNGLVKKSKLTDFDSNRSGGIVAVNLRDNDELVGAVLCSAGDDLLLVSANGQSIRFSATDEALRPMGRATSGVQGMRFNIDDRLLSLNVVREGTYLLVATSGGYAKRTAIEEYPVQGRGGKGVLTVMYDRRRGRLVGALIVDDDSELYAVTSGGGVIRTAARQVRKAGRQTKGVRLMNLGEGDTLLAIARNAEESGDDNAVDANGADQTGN

Row | SMILES | IC50 [1] | MIC [2] | inhibition [3] | cytotoxicity at 72 h, 100 µM [4] | IC50 [5] | Tm [6]
1 | CCOC(=O)c1cc2cc(N3CCN(C(=O)Nc4ccc(OC)cc4)CC3)ccc2o1 | 7.33 µM | 4.24 µM (≈ 1.8 µg/mL) | > 60% | 19.9% | 8.19 µM | 
2 | O=C(Nc1ccc(Cl)cc1)N1CCN(c2nsc3ccccc23)CC1 | 0.42 µM | 3.44 µM (≈ 1.28 µg/mL) | > 60% | 20.3% | 1.77 µM | 46.1 °C
3 | CCOC(=O)c1cc2cc(N3CCN(C(=O)Nc4ccc([N+](=O)[O-])cc4)CC3)ccc2o1 | 2.93 µM | 16.3 µM (≈ 7.15 µg/mL) | > 60% | 19.6% | 5.07 µM | 
4 | CCOC(=O)c1cc2cc(N3CCN(C(=O)Nc4ccccc4)CC3)ccc2o1 | 7.14 µM | 92.6 µM (≈ 36.4 µg/mL) |  | 21.3% | 16.9 µM | 
5 | O=C(Nc1ccc([N+](=O)[O-])cc1)N1CCN(c2nsc3ccccc23)CC1 | 12.2 µM | 28.5 µM (≈ 10.9 µg/mL) |  | 20.9% | 27.1 µM | 
6 | O=C(NCc1ccccc1)N1CCN(c2nsc3ccccc23)CC1 | 1.18 µM | 1.9 µM (≈ 0.67 µg/mL) | > 60% | 30.2% | 2.36 µM | 
7 | CC1COc2c(N3CCN(C)CC3)c(F)cc3c(=O)c(C(=O)O)cn1c23 (stereo not given) [OFLOXACIN] |  | 2.16 µM (≈ 0.781 µg/mL) |  |  |  | 
8 | S=C(NCc1ccccc1)N1CCN(c2nsc3ccccc23)CC1 | > 25 µM | 14.7 µM (≈ 5.42 µg/mL) |  | 19.1% | 46 µM | 
9 | CCOC(=O)c1cc2cc(N3CCN(C(=S)Nc4ccc(Cl)cc4)CC3)ccc2o1 | 13.2 µM | 16.1 µM (≈ 7.13 µg/mL) |  | 30% | 35.2 µM | 
10 | O=C(NCc1ccc(Cl)cc1)N1CCN(c2nsc3ccccc23)CC1 | 3.55 µM | 14.1 µM (≈ 5.46 µg/mL) | > 60% | 29.1% | 6.88 µM | 
11 | S=C(Nc1ccccc1)N1CCN(c2nsc3ccccc23)CC1 | 3.9 µM | 15.2 µM (≈ 5.4 µg/mL) | > 60% | 39.3% | 9.14 µM | 
12 | NNC(=O)c1ccncc1 [ISONIAZID] |  | 0.66 µM (≈ 0.0905 µg/mL) |  |  |  | 
13 | CO[C@H]1/C=C/O[C@@]2(C)Oc3c(C)c(O)c4c(O)c(c(/C=N/N5CCN(C)CC5)c(O)c4c3C2=O)NC(=O)/C(C)=C\C=C\[C@H](C)[C@H](O)[C@@H](C)[C@@H](O)[C@@H](C)[C@H](OC(C)=O)[C@@H]1C [RIFAMPIN] |  | 0.23 µM (≈ 0.189 µg/mL) |  |  |  | 
14 | CCOC(=O)c1cc2cc(N3CCN(C(=S)Nc4ccc(OC)cc4)CC3)ccc2o1 | 19.8 µM | 16.2 µM (≈ 7.14 µg/mL) |  | 20.6% | 24.4 µM | 
15 | CCOC(=O)c1cc2cc(N3CCN(C(=O)NCc4ccccc4)CC3)ccc2o1 | 3.12 µM | 35.5 µM (≈ 14.4 µg/mL) | > 60% | 40.9% | 4.32 µM | 
16 | CCOC(=O)c1cc2cc(N3CCN(C(=S)Nc4ccccc4)CC3)ccc2o1 | 7.2 µM | 35.3 µM (≈ 14.4 µg/mL) |  | 22.9% | 15.6 µM | 

Row | SMILES | IC50 [1] | MIC [2] | inhibition [3] | cytotoxicity at 72 h, 100 µM [4] | IC50 [5] | Tm [6]
17 | COc1ccc(NC(=S)N2CCN(c3nsc4ccccc34)CC2)cc1 | 1.05 µM | 3.54 µM (≈ 1.36 µg/mL) | > 60% | 19% | 2.86 µM | 
18 | S=C(Nc1ccc(Cl)cc1)N1CCN(c2nsc3ccccc23)CC1 | 4.21 µM | 3.51 µM (≈ 1.37 µg/mL) | > 60% | 44.2% | 9.32 µM | 
19 | CCOC(=O)c1cc2cc(N3CCN(C(=S)Nc4ccc([N+](=O)[O-])cc4)CC3)ccc2o1 | 10.6 µM | 62.6 µM (≈ 28.4 µg/mL) | > 60% | 25.8% | 12.9 µM | 
20 | CC(=O)c1ccc(NC(=S)N2CCN(c3nsc4ccccc34)CC2)cc1 | 8.4 µM | 13.8 µM (≈ 5.48 µg/mL) |  | 40.7% | 11.1 µM | 
21 | CCOC(=O)c1cc2cc(N3CCN(C(=O)NCc4ccc(Cl)cc4)CC3)ccc2o1 | 1.61 µM | 64.6 µM (≈ 28.6 µg/mL) | > 60% | 21.6% | 2.97 µM | 
22 | CC(=O)c1ccc(NC(=O)N2CCN(c3nsc4ccccc34)CC2)cc1 | 9.51 µM | 28.7 µM (≈ 10.9 µg/mL) |  | 20.2% | 29.3 µM | 
23 | CCOC(=O)c1cc2cc(N3CCN(C(=S)NCc4ccc(Cl)cc4)CC3)ccc2o1 | 11.3 µM | 62 µM (≈ 28.4 µg/mL) |  | 41.5% | 29.9 µM | 
24 | S=C(NCc1ccc(Cl)cc1)N1CCN(c2nsc3ccccc23)CC1 | 4.4 µM | 6.82 µM (≈ 2.75 µg/mL) |  | 25.9% | 11.3 µM | 
25 | CCOC(=O)c1cc2cc(N3CCN(C(=S)Nc4ccc(C(C)=O)cc4)CC3)ccc2o1 | 16.9 µM | 31.5 µM (≈ 14.2 µg/mL) |  | 21.2% | 27.3 µM | 
26 | COc1ccc(NC(=O)N2CCN(c3nsc4ccccc34)CC2)cc1 | 12.2 µM | 14.7 µM (≈ 5.42 µg/mL) |  | 37.6% | 26.2 µM | 
27 | O=C(Nc1ccccc1)N1CCN(c2nsc3ccccc23)CC1 | 4.59 µM | 68.9 µM (≈ 23.3 µg/mL) |  | 27% | 19.9 µM | 
28 | O=[N+]([O-])c1ccc(NC(=S)N2CCN(c3nsc4ccccc34)CC2)cc1 | 0.83 µM | 13.7 µM (≈ 5.48 µg/mL) | > 60% | 27.6% | 1.81 µM | 
29 | CCOC(=O)c1cc2cc(N3CCN(C(=O)Nc4ccc(C(C)=O)cc4)CC3)ccc2o1 | 3.55 µM | 83.5 µM (≈ 36.4 µg/mL) | > 60% | 21.6% | 7.86 µM | 
30 | CCOC(=O)c1cc2cc(N3CCN(C(=S)NCc4ccccc4)CC3)ccc2o1 | 9.1 µM | 33.9 µM (≈ 14.4 µg/mL) |  | 45.8% | 20.4 µM | 
31 | CCOC(=O)c1cc2cc(N3CCN(C(=O)Nc4ccc(Cl)cc4)CC3)ccc2o1 | 18.2 µM | 16.8 µM (≈ 7.17 µg/mL) |  | 19.2% | 20.7 µM | 
32 | CC[C@@H](CO)NCCN[C@@H](CC)CO [ETHAMBUTOL] |  | 0.66 µM (≈ 0.135 µg/mL) |  |  |  | 
